No end group written: not given here.

The text below walks through data of article PMC9200128 (Chemical Science, 2022).

For one data set, the system named is MDA-MB-231 cells. The data set is described as follows: Uptake of fluorescein labelled peptide, confocal microscopy. The format is cell-based, human. Conditions: 10 μM, confocal fluorescence, inside cells at 3 and 6 hours; Fig. 1d, e.
Another data set relates to MCF-10A cells. The data set is described as follows: Uptake of fluorescein labelled peptide, confocal microscopy. The format is cell-based, human. Conditions: 10 μM, confocal fluorescence; Fig. 1d, e. The essentials: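 MCF-10A cells were grown in 1:1 DMEM/Ham's F12 with 5% horse serum, EGF, insulin, hydrocortisone, cholera toxin and pen/strep. They were plated a day ahead at 2 × 10^5 in glass-bottom chamber dishes and exposed to fluorescein-labelled peptide (10 μM) for up to 24 h. Nuclei were stained with Hoechst 33342 and mitochondria with Rhodamine 800, then imaged by confocal microscopy over time. Data: 25 cells per field per time point, n = 5 independent experiments, mean ± SD.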

Data set [1] relates to rat cardio myoblast H9C2 cells. Briefly: Penetration and cytotoxicity in non-malignant immortalized cells. In kind it is cell-based. Conditions: semi-confocal microscopy, 3h incubation; Fig. S2.
The subject of data set [2] is human embryonic kidney 293 HEK cells. The description is as above. In kind it is cell-based. The settings on record: semi-confocal microscopy, 3h incubation; Fig. S2.
A short description of data set [3]: Body weight of xenograft mice during treatment. In kind it is in vivo. The settings on record: 9 doses 5 mg kg−1, Fig. 6c. The essentials: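 MDA-MB-231 cells (3 × 10^6) injected subcutaneously into 7–8-week-old athymic nude (FOXN1NU) mice. Dosing started 28 days after inoculation and ran for 3 weeks: either 6 doses of peptide at 50 μM (0.875 mg kg−1; 17.5 microgram/mouse) or 9 doses of doxorubicin (5 mg kg−1). Body weight and tumour size were tracked throughout.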

With “Fl-NAF-1^44-67: NAF-1^44-67 labelled with fluorescein ({5(6)‑carboxyfluorescein}-FLGVLALLGYLAVRPFLPKKKQQK; UniProt Q8N5K1 44-67, looked up, fragment)”, the “penetration of fluorescein-labelled peptide into MDA-MB-231 cells” value with MDA-MB-231 cells is on record as “preferentially penetrated MDA-MB-231 cancer cells”. Moreover, the “penetration of fluorescein-labelled peptide into MCF-10A cells” value in the data set with MCF-10A cells is given as “did not permeate normal cells”. The “entry of fluorescein-labelled peptide into H9C2 cells” value in data set [1] is listed as “no entry”. For the same molecule, in data set [2], the “entry of fluorescein-labelled peptide into 293 HEK cells” value was “no entry”.

In the case of `COc1cccc2c1C(=O)c1c(O)c3c(c(O)c1C2=O)C[C@@](O)(C(=O)CO)C[C@@H]3O[C@H]1C[C@H](N)[C@H](O)[C@H](C)O1` [doxorubicin], in data set [3], the “body weight during treatment” value is on record as “severe decrease in body weight”.
